The text below walks through data of article PMC8962836 (Journal of Alzheimer's disease : JAD, 2016).

Each structure is given as a SMILES string. pIC50: −log10 of the molar value. Values joined by “and” are separate entries in the source; they are usually repeats but may differ in a detail not shown here. Equal values may be shown once. “Also recorded” adds a separate entry of the source.

What is called pIC50 is the negative decadic logarithm of the IC50, by convention in mol/L.

The subject of one data set is 3xTgAD mouse model. Conditions: cited from earlier work.
The subject of a further data set is Aβ levels. Conditions: cited from earlier work.
A further data set relates to calpain 1. The note with it: read-out: IC50 calpain 1; cited from earlier work.
The test system of a further data set is mice. The note with it: mouse, in vivo.
For another data set, the system named is WT mice. The note with it: mouse, in vivo, ip.
The test system of data set [1] is AβPP/PS1 mice. Briefly: 2-day radial-arm water maze. It counts as in vivo, mouse. The gist of the method:
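2-day RAWM in AβPP/PS1 and WT littermates given vehicle or test compound daily. Compounds were dissolved in Tween-80 + DMSO, then diluted with vehicle. Mice were trained […] to find a goal-arm platform, alternating visible and hidden platform. Investigators were blind to treatment and genotype. Data are mean ± SEM, analysed by two-way repeated-measures ANOVA.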

The test system of data set [2] is calpain (calpain-generated spectrin fragment around 145 kDa). The data set is described as follows: Spectrin western blotting of hippocampal homogenates after in vivo treatment. On the set-up: species or system mouse. The gist of the method: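 Hippocampi were taken from mice given test compound or vehicle. Tissue was homogenized in 62.5 mM Tris-HCl pH 6.8, 3% LDS, 1 mM DTT, held 10 min at 4°C, sonicated and centrifuged (20,000 rpm, 5 min). Extracts (15 μg/lane; vehicle also 20 μg) ran on 3–8% Tris-Acetate gels. Blots were probed with spectrin and β-III-tubulin antibodies (1:1,000) for the ~145 kDa calpain fragment.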
For orientation: A western blot detects proteins with antibodies after separation by electrophoresis.

Data set [3] relates to AβPP/PS1 mice. Briefly: Contextual fear conditioning. It counts as in vivo, mouse. The gist of the method: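 AβPP/PS1 and WT littermates got daily vehicle or test compound (Tween-80/DMSO, then vehicle-diluted). Training: one mouse per room, 2 min in the conditioning chamber, 0.50 mA foot shock for 2 s in the last 2 s, then 30 s more before returning to the home cage. Contextual freezing was scored. Investigators were blind to treatment and genotype; n = 8–18 per group; mean ± SEM, one-way ANOVA.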

Data set [4] is described as follows: Pharmacokinetic assessment in plasma. It counts as in vivo, ICR mice. The method, boiled down:
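Male ICR mice (54 total; 3 groups of 18) were dosed i.p. with test compound in Tween-80 + DMSO diluted with vehicle. Plasma was separated by centrifugation (11,000 rpm, 5 min), stored at –80°C, and 25 μl was processed for LC/MS/MS. Calibration standards were spiked into heparinized blank mouse plasma at 3.00–10,000 ng/ml.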

The subject of data set [5] is Aβ42-induced LTP impairment in hippocampal slices. Type of data set: cell-based, mouse. Conditions: compound 650 nM co-administered with Aβ42 (200 nM, 20 min). The gist of the method: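 Mouse transverse hippocampal slices (400 μm) were kept in an interface chamber at 29°C. Aβ42 oligomers were formed overnight at 4°C in ACSF, then diluted in vehicle. Test compound (Tween-80/DMSO stock diluted in vehicle) was perfused with Aβ42 for 20 min before tetanization, and responses were recorded for 120 min. Data are % of control or (co-treatment/Aβ42 alone)×100; mean ± SEM, repeated-measures two-way ANOVA.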

[6] abbreviates: daily treatment from age 2 months until 7 months.

For the compound `CCN(CC)Cc1ccc(/C=C/c2ccccc2C(=O)NC(Cc2ccccc2)C(=O)C(N)=O)cc1` (centres unmarked) [A-705253], the “Activity in 3xTgAD mouse model” value in the data set with 3xTgAD mouse model was “rescuing memory defects, and reducing levels of BACE enzyme, Aβ deposits, and overall neuroinflammation”.
Regarding `CC(C)C[C@H](NS(=O)(=O)c1ccccc1)C(=O)N[C@@H](C(C)C)[C@@H](O)c1c(-c2ccccc2)c1=O` [BDA-410], the “Effect on Aβ levels” value in the data set with Aβ levels was “do not have any effect on Aβ levels”.
For the compound `CC(C)C[C@H](NC(=O)[C@H]1O[C@@H]1C(=O)O)C(=O)NCCCCN=C(N)N` [E64], the “Effect on Aβ levels” value in the data set with Aβ levels is “do not have any effect on Aβ levels”.
As for `O=C(NCc1cn(-c2ccc(F)cc2)nn1)[C@H](Cc1cscn1)NC(=O)[C@H]1O[C@@H]1C(=O)O` [NYC488], in the data set with calpain 1, the pIC50 was greater than 7.00. Also, the “Clinical signs of toxicity after acute single dose at MTD” value in the data set with mice was “No clinical signs of toxicity”. The “Maximum tolerated dose (MTD)” value with WT mice was 200 mg/kg. The “RAWM performance of WT littermates” value in the data set with AβPP/PS1 mice [1] (WT littermates, treatment 2 to 3 months of age) is reported as “did not affect the WT littermate performance”. Also, the entries for the “Spatial memory defect (2-day RAWM) in AβPP/PS1 mice” value with AβPP/PS1 mice [1] (daily treatment from age 2 months until 3 months) and with AβPP/PS1 mice [1] (setting [6]) were “ameliorated the defect in spatial memory; also recorded: ameliorated the deficit in RAWM performance” and “ameliorated the defect in spatial memory”, respectively. The “Prevention of calpain-generated spectrin fragments in hippocampus” value in [2] (i.p. treatment for 12 days, same doses as PK) is given as “dramatically reduced the amount of fragments”. In addition, the “Ability to cross the blood-brain barrier and inhibit calpain in the brain” value in data set [2] (inferred from spectrin fragment decrease after systemic administration) was “cross the blood-brain barrier (BBB) and inhibit calpain in the brain”. Moreover, the “Contextual fear memory defect in AβPP/PS1 mice” value in the data set on AβPP/PS1 mice [3] (daily treatment from age 2 months until 3 months, 7.57/7.86/7.83 mg/kg) is on record as “ameliorated the defect in contextual fear memory”; in the data set with AβPP/PS1 mice [3] (setting [6]), “ameliorated the defect in contextual fear memory”. The same compound returned an Absolute bioavailability in data set [4] (i.p., equimolar dose (7.57/7.86/7.83 mg/kg)) of 41.3%. Further, the Half-life in data set [4] (plasma, i.p., equimolar dose (7.57/7.86/7.83 mg/kg)) was 0.6 h and ~ 0.6 h. Also, the Absorption result in [4] (upon i.p. injection) is listed as “rapidly absorbed”. In addition, the “Rescue of Aβ42-induced LTP impairment (phenotypic screening)” value in data set [5] was “robust results; also recorded: surpassed E64 benchmark in the LTP rescue assay”.
